pIC50: −log10 of the molar value.
Legend:
[1] = target: Angiotensin-converting enzyme (Homo sapiens, UniProt P12821); experiment: Inhibition of human recombinant ACE by fluorimetry
[2] = target: T1, Neprilysin (Sus scrofa, UniProt P19621); experiment: Inhibition of pig kidney NEP by fluorimetry
T1 sequence (P19621 whole entry): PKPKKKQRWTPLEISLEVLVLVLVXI
Outline: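 Fluorescence was read at λex 340 nm and λem 530 nm. IC50 was derived from inhibition curves, and the assay was validated with a reference inhibitor IC50.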

[3] = target: T2, Endothelin-converting enzyme 1 (Homo sapiens, UniProt P42892); experiment: Inhibition of human recombinant ECE1 by fluorimetry
T2 sequence (P42892 whole entry): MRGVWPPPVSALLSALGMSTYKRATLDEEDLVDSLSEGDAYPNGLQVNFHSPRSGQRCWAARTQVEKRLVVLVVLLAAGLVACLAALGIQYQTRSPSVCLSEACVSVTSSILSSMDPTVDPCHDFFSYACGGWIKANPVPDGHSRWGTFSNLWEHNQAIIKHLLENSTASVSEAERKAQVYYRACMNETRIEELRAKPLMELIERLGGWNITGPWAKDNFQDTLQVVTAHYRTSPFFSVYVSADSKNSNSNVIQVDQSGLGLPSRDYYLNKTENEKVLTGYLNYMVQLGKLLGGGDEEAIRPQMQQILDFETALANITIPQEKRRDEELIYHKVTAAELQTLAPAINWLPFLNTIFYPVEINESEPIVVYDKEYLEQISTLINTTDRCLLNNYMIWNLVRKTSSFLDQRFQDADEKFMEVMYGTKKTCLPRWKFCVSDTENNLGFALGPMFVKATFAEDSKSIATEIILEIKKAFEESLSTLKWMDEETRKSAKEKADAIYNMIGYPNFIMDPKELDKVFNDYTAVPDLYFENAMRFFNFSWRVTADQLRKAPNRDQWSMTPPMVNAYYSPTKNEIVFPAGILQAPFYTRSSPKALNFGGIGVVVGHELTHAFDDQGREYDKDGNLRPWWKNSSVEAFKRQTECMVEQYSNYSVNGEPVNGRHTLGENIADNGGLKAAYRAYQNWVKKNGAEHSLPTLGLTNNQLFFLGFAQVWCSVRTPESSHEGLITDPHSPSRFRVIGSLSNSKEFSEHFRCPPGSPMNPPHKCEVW

Sequence of Angiotensin-converting enzyme (P12821 whole entry): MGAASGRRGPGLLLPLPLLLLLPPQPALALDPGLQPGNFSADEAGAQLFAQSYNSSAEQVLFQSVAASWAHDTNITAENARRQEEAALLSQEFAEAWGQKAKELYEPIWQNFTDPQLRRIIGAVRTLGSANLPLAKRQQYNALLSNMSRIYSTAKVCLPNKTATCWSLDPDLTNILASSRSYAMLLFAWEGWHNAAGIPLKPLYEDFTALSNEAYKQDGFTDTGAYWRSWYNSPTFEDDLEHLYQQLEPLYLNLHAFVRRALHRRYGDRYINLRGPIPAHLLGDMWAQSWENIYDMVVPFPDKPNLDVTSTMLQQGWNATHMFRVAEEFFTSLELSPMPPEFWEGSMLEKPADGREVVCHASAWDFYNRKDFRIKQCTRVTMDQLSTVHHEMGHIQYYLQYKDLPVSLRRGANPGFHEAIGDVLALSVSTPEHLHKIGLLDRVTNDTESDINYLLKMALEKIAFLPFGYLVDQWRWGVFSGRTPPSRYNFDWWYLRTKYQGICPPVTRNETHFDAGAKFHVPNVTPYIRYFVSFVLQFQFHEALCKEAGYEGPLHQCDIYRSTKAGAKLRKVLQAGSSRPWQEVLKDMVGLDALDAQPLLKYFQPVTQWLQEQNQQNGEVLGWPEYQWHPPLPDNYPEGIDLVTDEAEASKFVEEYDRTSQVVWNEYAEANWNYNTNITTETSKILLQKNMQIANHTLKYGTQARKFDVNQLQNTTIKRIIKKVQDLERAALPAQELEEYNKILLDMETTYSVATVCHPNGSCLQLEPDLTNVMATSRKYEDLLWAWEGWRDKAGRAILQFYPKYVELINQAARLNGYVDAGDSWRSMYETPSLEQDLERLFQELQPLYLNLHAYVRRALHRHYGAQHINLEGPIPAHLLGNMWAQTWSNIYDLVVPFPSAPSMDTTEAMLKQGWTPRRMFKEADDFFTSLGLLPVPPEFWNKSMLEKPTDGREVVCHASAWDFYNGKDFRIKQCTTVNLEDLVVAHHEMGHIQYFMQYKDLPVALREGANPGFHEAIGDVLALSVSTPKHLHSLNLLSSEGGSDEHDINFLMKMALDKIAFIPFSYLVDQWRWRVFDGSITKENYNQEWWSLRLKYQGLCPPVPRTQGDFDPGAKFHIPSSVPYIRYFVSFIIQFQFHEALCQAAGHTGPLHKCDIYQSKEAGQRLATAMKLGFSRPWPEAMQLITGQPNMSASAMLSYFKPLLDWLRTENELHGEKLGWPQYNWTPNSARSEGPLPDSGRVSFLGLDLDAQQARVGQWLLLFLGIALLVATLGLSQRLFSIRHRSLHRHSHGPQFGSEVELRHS

SMILES | pIC50 [1] | pIC50 [2] | pIC50 [3]
O=C(CC(S)C(F)(F)F)NC(Cc1ccc(F)cc1)C(=O)O (stereo not drawn) | 6.52 | 6.64 | < 5.00
CC(C)CC(S)CC(=O)NC(Cc1ccccc1)C(=O)O (stereo not drawn) | < 5.00 | 7.39 | < 5.00
O=C(O)CNC(=O)C(CS)Cc1ccccc1 (stereo not drawn) [THIORPHAN] |  | 8.21 | 
O=C(CC(S)C(F)(F)C(F)(F)F)NC(Cc1ccccc1)C(=O)O (stereo not drawn) | 6.00 | 5.94 | 5.62
O=C(CC(S)C(F)(F)F)NC(Cc1ccccc1)C(=O)NC(Cc1ccc(O)cc1)C(=O)O (stereo not drawn) | 6.55 | 6.37 | < 5.00

The remaining compounds from weak to strong by pIC50 [2], led by results:

pIC50 [1] | pIC50 [2] | pIC50 [3] | SMILES
6.40 | 6.24 | < 5.00 | O=C(CC(S)C(F)(F)F)NC(Cc1c[nH]c2ccccc12)C(=O)O (stereo not drawn)
6.08 | 6.52 | < 5.00 | O=C(CC(S)C(F)(F)F)NC(Cc1ccccc1)C(=O)O (stereo not drawn)
6.80 | 7.10 | < 5.00 | O=C(CC(S)C(F)(F)F)NC(Cc1ccc(O)cc1)C(=O)O (stereo not drawn)
 | 7.30 |  | CC(C)CC(S)CC(=O)NC(Cc1ccccc1)C(=O)NC(Cc1ccc(O)cc1)C(=O)O (stereo not drawn)

— ChEMBL document CHEMBL1154033, “Synthesis and enzymatic evaluation of novel partially fluorinated thiol dual ACE/NEP inhibitors” (Bioorg Med Chem Lett, 2009)
